Calls of active or inactive are those of the source. The rule behind the calls is not given here.
How the values were obtained:
PC-3 [1] = assay: Cytotoxicity against human PC3 cells by MTT assay; type: functional, cell-based
In short: (§1)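 MTT colorimetric cytotoxicity assay following NCI protocols. Cells grown in DMEM with 10% heat-inactivated FBS at 37 °C, 5% CO₂.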

[2] = Cytotoxicity against human KATO3 cells by MTT assay; type: functional, cell-based; in short: as §1
[3] = target: T1, Serine/threonine-protein kinase AKT (Homo sapiens) (UniProt P31751+Q9Y243+P31749); assay: Inhibition of GSK3-beta phosphorylation in PC3 cells at 10 uM upto 5 hrs; type: functional, cell-based; details: PC-3, TDE = time-dependent effect
In short: (§2)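 PC-3 cells (2×10⁶) cultured one day in DMEM/10% FBS, then exposed to 10 µM compound for up to 5 h. Lysates (70 µg) resolved on 12% gel. Western blot with anti-phospho-GSK3α/β (Ser21/9), anti-phospho-Akt (Ser473), anti-Akt and anti-GSK3β antibodies, ECL and densitometry. Values are relative to DMSO treatment.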

PC-3 [4] = assay: Antitumor activity against human PC3 cell xenografted in nude mouse at 5 mg/kg/day after 16 days; type: functional
In short: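 Male nude mice, 4 weeks old, inoculated sc in the flank with PC-3 cells (10⁶ cells/site). At 200 mm³ tumors, randomized into groups (n = 6). Dosed iv daily for 16 days in cremophor vehicle (ethanol 7%, cremophor 7%, water). Tumors measured twice weekly by caliper, volume = length·width²/2. Inhibition is relative to vehicle at day 16.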

HepG2 = assay: Cytotoxicity against human HepG2 cells by MTT assay; type: functional, cell-based; in short: as §1
PC-3 [5] = assay: Inhibition of Akt1 phosphorylation in PC3 cells at 10 uM upto 5 hrs; type: functional, cell-based; details: Homo sapiens; in short: as §2
[6] = target: T1, Serine/threonine-protein kinase AKT (Homo sapiens); assay: Inhibition of GSK3-alpha phosphorylation in PC3 cells at 10 uM upto 5 hrs; type: functional, cell-based; details: PC-3, TDE = time-dependent effect; in short: as §2
[7] = target: RAC-alpha serine/threonine-protein kinase (Homo sapiens, UniProt P31749); assay: Inhibition of Akt1 activity assessed as decrease in GSK3 phosphorylation; type: functional
In short: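 Akt1 enzyme (10 U/µL) preincubated 10 min at 37 °C with compound in DMSO in HEPES 20 mM, NaCl 14.3 mM, EDTA 1 mM, DTT 2 mM. Then 3 µL of 2 mM ATP and GSK3 fusion protein added, 30 min at 37 °C. Stopped at 70 °C for 5 min. Phospho-GSK3 detected by SDS-PAGE/Western or dot blot with anti-phospho (Ser21/9) antibody, ECL and densitometry.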

RAC-alpha serine/threonine-protein kinase, sequence (P31749 whole entry, the tested form may be a part): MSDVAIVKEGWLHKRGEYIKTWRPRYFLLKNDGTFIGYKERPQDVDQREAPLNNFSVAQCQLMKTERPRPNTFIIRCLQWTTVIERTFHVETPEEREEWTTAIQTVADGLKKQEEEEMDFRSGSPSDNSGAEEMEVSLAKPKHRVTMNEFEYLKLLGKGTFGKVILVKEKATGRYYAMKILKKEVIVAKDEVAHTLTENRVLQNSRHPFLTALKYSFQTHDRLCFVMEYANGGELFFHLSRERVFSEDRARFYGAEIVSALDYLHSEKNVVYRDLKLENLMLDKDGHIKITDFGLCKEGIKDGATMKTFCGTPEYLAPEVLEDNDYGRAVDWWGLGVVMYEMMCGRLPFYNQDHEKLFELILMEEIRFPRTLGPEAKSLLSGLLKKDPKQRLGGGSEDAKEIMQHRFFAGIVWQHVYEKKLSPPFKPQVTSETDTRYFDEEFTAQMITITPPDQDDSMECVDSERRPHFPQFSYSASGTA
T1 sequence (P31749 whole entry, looked up): as the sequence (P31749 whole entry, the tested form may be a part) above
T1 sequence (P31751 whole entry, looked up): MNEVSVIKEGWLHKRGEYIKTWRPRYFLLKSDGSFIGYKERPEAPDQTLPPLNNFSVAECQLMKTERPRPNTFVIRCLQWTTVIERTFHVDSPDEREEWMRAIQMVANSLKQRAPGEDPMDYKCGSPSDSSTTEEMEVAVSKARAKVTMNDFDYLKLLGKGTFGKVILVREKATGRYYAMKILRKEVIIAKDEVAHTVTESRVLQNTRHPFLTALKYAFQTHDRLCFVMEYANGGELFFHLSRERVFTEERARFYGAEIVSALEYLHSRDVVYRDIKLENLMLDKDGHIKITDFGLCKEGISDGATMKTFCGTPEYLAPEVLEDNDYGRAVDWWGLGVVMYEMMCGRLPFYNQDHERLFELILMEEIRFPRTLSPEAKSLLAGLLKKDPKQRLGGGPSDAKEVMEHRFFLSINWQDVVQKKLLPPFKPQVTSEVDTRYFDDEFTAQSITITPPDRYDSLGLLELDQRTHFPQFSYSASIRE
T1 sequence (Q9Y243 whole entry, looked up): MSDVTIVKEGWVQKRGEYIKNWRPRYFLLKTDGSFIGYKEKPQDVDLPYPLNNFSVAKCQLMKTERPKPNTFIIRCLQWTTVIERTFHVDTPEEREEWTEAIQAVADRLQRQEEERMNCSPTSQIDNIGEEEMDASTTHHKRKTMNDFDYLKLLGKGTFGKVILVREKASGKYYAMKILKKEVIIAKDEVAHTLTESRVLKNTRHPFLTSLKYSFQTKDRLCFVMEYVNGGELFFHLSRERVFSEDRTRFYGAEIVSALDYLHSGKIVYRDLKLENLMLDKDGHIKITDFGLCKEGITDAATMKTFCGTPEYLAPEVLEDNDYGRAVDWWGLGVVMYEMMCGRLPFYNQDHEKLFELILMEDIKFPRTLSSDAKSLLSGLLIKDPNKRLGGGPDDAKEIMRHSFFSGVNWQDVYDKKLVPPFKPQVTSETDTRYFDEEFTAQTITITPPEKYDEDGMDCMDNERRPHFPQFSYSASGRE

Row | SMILES | IC50 (PC-3 [1]) | IC50 [2] | inhibition [3] | Activity (PC-3 [4]) | IC50 (HepG2) | Activity (PC-3 [5]) | inhibition [6] | IC50 [7]
1 | O=C1C(Nc2ccc(C(F)(F)F)cc2)=C(Cl)C(=O)c2[nH]ncc21 | 13.7 µM | 13.8 µM | tde | 27.1% | 9.2 µM | Active | tde | 12.4 µM
2 | O=C1C(Nc2ccc(F)cc2F)=C(Cl)C(=O)c2[nH]ncc21 | – | 9.9 µM | – | – | 2 µM | – | – | 16 µM
3 | O=C1C(Nc2cccc(F)c2)=C(Cl)C(=O)c2[nH]ncc21 | 6.3 µM | 3.9 µM | tde | – | 8.9 µM | Active | tde | 11.8 µM
4 | O=C1C(Nc2cccc(Br)c2)=C(Cl)C(=O)c2[nH]ncc21 | – | 8.9 µM | – | – | 6.1 µM | – | – | 13.9 µM
5 | O=C1C(Nc2ccccc2F)=C(Cl)C(=O)c2[nH]ncc21 | – | 20.2 µM | – | – | 15.8 µM | – | – | 15.8 µM
6 | CCOc1ccc(NC2=C(Cl)C(=O)c3[nH]ncc3C2=O)cc1 | – | 9.7 µM | – | – | 11.2 µM | – | – | 4.9 µM
7 | O=C1C(Nc2cc(F)cc(F)c2)=C(Cl)C(=O)c2[nH]ncc21 | – | 75.8 µM | – | – | 37.6 µM | – | – | > 50 µM
8 | O=C1C(Sc2ccc(Cl)c(Cl)c2)=C(Cl)C(=O)c2[nH]ncc21 | – | > 100 µM | – | – | 88.7 µM | – | – | 12.3 µM
9 | Nc1ccc(N)c2[nH]ncc12 | – | > 100 µM | – | – | > 100 µM | – | – | > 50 µM
10 | O=C1C(Nc2ccc(F)cc2)=C(Cl)C(=O)c2[nH]ncc21 | – | 61.4 µM | – | – | 37.2 µM | – | – | > 50 µM
11 | Cc1cc(C)cc(SC2=C(Cl)C(=O)c3[nH]ncc3C2=O)c1 | – | > 100 µM | – | – | > 100 µM | – | – | > 50 µM

Source: ChEMBL document CHEMBL1145295, “Synthesis and biological evaluation of 5-arylamino-6-chloro-1H-indazole-4,7-diones as inhibitors of protein kinase B/Akt” (Bioorg Med Chem Lett, 2006)
